Results: article PMC5048114 (Iranian Journal of Basic Medical Sciences, 2016)
Values after ≈ are worked out from the molar mass of the structure shown.

Columns and labels:
[1] = Ferric reducing antioxidant potential; details: 30 min incubation at 37 °C, absorbance 593 nm
Procedure, shortened: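 FRAP reagent is 300 mM acetate buffer pH 3.6, 20 mM ferric chloride hexahydrate in water and 10 mM TPTZ in 40 mM HCl, combined 10:1:1 by volume (stock concentrations). Test compound at five concentrations (µg/ml) is added to the reagent in microplate wells, and absorbance is read after incubation. Run in triplicate.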

[2] = DPPH free radical scavenging assay; details: 0.3 mM DPPH, 30 min at 37 °C, absorbance 515 nm
Procedure, shortened: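 Test compound at four concentrations (µg/ml) in microplate wells, mixed with ethanolic DPPH. Blank is solvent alone with DPPH. Absorbance decrease is read after incubation. Run in triplicate and reported as the mean of three values.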

[3] = test system: glutamate-induced neurotoxicity; details: concentrations ranging from 0.1 to 10 µM; cited from earlier work

Row | SMILES | FRAP [1] [mmol/g] | IC50 (DPPH radical scavenging activity) [2] [µg/mL] | attenuation of glutamate-induced neurotoxicity [3]
1 | C[C@@H]1O[C@@H](O[C@@H]2[C@@H](O)[C@H](OCCc3ccc(O)c(O)c3)O[C@H](CO)[C@H]2OC(=O)/C=C/c2ccc(O)c(O)c2)[C@H](O)[C@H](O)[C@H]1O [Verbascoside, verbascoside] | 7.49 | 0.53 (≈ 0.849 µM) | –
2 | C[C@@H]1O[C@@H](OC[C@H]2O[C@@H](OCCc3ccc(O)c(O)c3)[C@H](O)[C@@H](O[C@@H]3O[C@@H](C)[C@H](O)[C@@H](O)[C@H]3O)[C@@H]2OC(=O)/C=C/c2ccc(O)c(O)c2)[C@H](O)[C@H](O)[C@H]1O [Poliumoside, poliumoside] | 14.32 | 0.042 (≈ 0.0545 µM) | significantly attenuated glutamate-induced neurotoxicity
3 | C[C@@H]1O[C@@H](OC[C@H]2O[C@@H](Oc3cc(O)c4c(=O)cc(-c5ccc(O)cc5)oc4c3)[C@H](O)[C@@H](O)[C@@H]2O)[C@H](O)[C@H](O)[C@H]1O [Isorhoifolin, isorhoifolin] | 7.67 | 1.37 (≈ 2.37 µM) | –
4 | COc1cc(O)c2c(=O)c(OC)c(-c3ccc(O)cc3)oc2c1 [Jaranol, jaranol] | 1.5 | 12 (≈ 38.2 µM) | –
5 | Cc1c(C)c2c(c(C)c1O)CC[C@@](C)(CCC[C@H](C)CCC[C@H](C)CCCC(C)C)O2 [α- tocopherol, α-tocopherol, reference compound] | 1.99 | 0.41 (≈ 0.952 µM) | –
